The values that follow come from ChEMBL document CHEMBL3352082, “Pyrazole derivatives as potent inhibitors of c-Jun N-terminal kinase: synthesis and SAR studies” (Bioorg Med Chem, 2014).

Assay [1] deals with Rattus norvegicus. The experiment in a line: Antiinflammatory activity in po dosed rat paw edema model assessed as inhibition of carrageenan-induced paw edema administered 1 hr prior to carrageenan challenge measured after 3 hrs. For orientation: The carrageenan paw model is a standard test of acute inflammation.
Assay [2] has as its system Rattus norvegicus. Put plainly: Antiinflammatory activity in po dosed rat paw edema model assessed as inhibition of carrageenan-induced paw edema administered 1 hr prior to carrageenan challenge measured after 4 hrs.
The subject of assay [3] is Rattus norvegicus. The experiment in a line: Antiinflammatory activity in po dosed rat paw edema model assessed as inhibition of carrageenan-induced paw edema administered 1 hr prior to carrageenan challenge measured after 1 hr.
Assay [4] addresses Mitogen-activated protein kinase 8 (Homo sapiens, UniProt P45983). The experiment in a line: Inhibition of FLAG-tagged JNK-1 (unknown origin) transfected in African green monkey COS cells by SDS-PAGE analysis. It is filed as cell-based. In short, it runs like this:
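COS cells transfected with FLAG-tagged JNK-1 and exposed to 0.5 M sorbitol for 30 min to activate JNK-1. FLAG-JNK immunoprecipitated with GST-ATF2 substrate, and the precipitate pretreated with compound and incubated in buffer B. Phosphorylated substrate separated by SDS–PAGE, visualized by autoradiography and quantified by Cerenkov counting through a kinase profiler service.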

Assay [5] relates to Rattus norvegicus. Put plainly: Antiinflammatory activity in po dosed rat paw edema model assessed as inhibition of carrageenan-induced paw edema administered 1 hr prior to carrageenan challenge measured after 2 hrs.
Assay [6] has as its target c-Jun N-terminal kinase, JNK (Homo sapiens, UniProt P45983+P53779+P45984). Put plainly: Inhibition of JNK (unknown origin). It is filed as protein assay.
Assay [7] deals with Rattus norvegicus. The experiment in a line: Antiinflammatory activity in po dosed rat paw edema model assessed as inhibition of carrageenan-induced paw edema […] measured after 1 hr. It is filed as functional. The procedure, abridged: (§1)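 Rats given test compounds as an oral suspension; 1 h later 1% carrageenan injected into the subplantar region of the right paw. Paw volume read by digital plethysmometer at 1, 2, 3 and 4 h. Reported as mean paw volume (mL) ± SEM with % inhibition; significance p <0.01 / p <0.05. Method after Winter et al.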

Assay [8] deals with Rattus norvegicus. The experiment in a line: Antiinflammatory activity in po dosed rat paw edema model assessed as inhibition of carrageenan-induced paw edema […] measured after 4 hrs. Format: functional. The procedure, abridged: as §1
Assay [9] deals with Rattus norvegicus. The experiment in a line: Antiinflammatory activity in po dosed rat paw edema model assessed as inhibition of carrageenan-induced paw edema […] measured after 2 hrs. It is filed as functional. The procedure, abridged:
as §1

For assay [10], the system named is Rattus norvegicus. The experiment in a line: Antiinflammatory activity in po dosed rat paw edema model assessed as inhibition of carrageenan-induced paw edema […] measured after 3 hrs. Format: functional. In short, it runs like this: as §1
In assay [11] the test system is Rattus norvegicus. The experiment in a line: Antiinflammatory activity in rat paw edema model assessed as inhibition of carrageenan-induced paw edema at 50 mg/kg, po administered 1 hr prior to carrageenan challenge measured after 4 hrs.
For assay [12], the system named is Rattus norvegicus. Put plainly: Antiinflammatory activity in rat paw edema model assessed as inhibition of carrageenan-induced paw edema at 50 mg/kg, po administered 1 hr post carrageenan challenge measured after 2 hrs. It is filed as functional. The conditions noted are these: in the assay text read “1 hr prior to carrageenan challenge” for “1 hr post carrageenan challenge”. The procedure, abridged:
as §1

Assay [13] has as its system Rattus norvegicus. Put plainly: Antiinflammatory activity in rat paw edema model assessed as inhibition of carrageenan-induced paw edema at 50 mg/kg, po administered 1 hr post carrageenan challenge measured after 1 hr. It is filed as functional. To be noted: in the assay text read “1 hr prior to carrageenan challenge” for “1 hr post carrageenan challenge”. In short, it runs like this:
as §1

Assay [14] concerns Rattus norvegicus. Put plainly: Antiinflammatory activity in rat paw edema model assessed as inhibition of carrageenan-induced paw edema at 50 mg/kg, po administered 1 hr post carrageenan challenge measured after 3 hrs. Format: functional. The conditions noted are these: in the assay text read “1 hr prior to carrageenan challenge” for “1 hr post carrageenan challenge”. The procedure, abridged: as §1

Structures are written as SMILES.

Sequence of Mitogen-activated protein kinase 8 (P45983 whole entry): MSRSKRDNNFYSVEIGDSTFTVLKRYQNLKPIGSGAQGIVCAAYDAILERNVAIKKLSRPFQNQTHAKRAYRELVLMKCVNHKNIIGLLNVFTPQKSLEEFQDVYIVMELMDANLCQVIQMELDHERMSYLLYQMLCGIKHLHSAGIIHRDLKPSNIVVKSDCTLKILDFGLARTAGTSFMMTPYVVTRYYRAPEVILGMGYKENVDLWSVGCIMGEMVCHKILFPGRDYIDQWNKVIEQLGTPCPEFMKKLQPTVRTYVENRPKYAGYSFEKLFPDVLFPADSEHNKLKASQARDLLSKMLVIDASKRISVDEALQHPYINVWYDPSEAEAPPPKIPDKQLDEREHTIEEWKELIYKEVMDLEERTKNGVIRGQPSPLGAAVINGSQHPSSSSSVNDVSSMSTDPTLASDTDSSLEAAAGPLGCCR

Broadly, the IC50 is the concentration at which inhibition is half-maximal. `COc1ccc(CNC(=O)c2cc(-c3ccccc3)[nH]n2)cc1`: the “inhibition (INH)” value with Rattus norvegicus [1] was 32.43%; in the assay with Rattus norvegicus [2] it was 16.46%; in the assay on Rattus norvegicus [3] it was 41.93%; in the assay on Rattus norvegicus [5], 39.77%. In addition, in assay [4], half-maximal inhibition (IC50) required 6.1 µM.
As usually defined, the pIC50 is the negative decadic logarithm of the IC50, by convention in mol/L. On to `c1ccc2c(-c3ccncc3)n[nH]c2c1`, for which, in assay [6], the negative-log IC50 (pIC50) was 5.8.
In the case of `O=C(Nc1nccs1)c1cc(-c2ccccc2)[nH]n1`, the “inhibition (INH)” value was found to be 54.65% with Rattus norvegicus [1], 31.4% in the assay with Rattus norvegicus [2], 45.31% in the assay on Rattus norvegicus [3] and 51.06% in the assay on Rattus norvegicus [5]. In assay [4], half-maximal inhibition (IC50) was put at 6.8 µM.
For `O=C(NCc1ccco1)c1cc(-c2ccccc2)[nH]n1`, in that order: 91.89%, 66.33%, 73.11%, 81.81% and 2.8 µM.
The corresponding values for `O=C(NCc1ccc(F)cc1)c1cc(-c2ccccc2)[nH]n1` are 75.27%, 54.66%, 67.86%, 70.27% and 2.9 µM.
For `COc1ccc(-c2cc(NC(=O)c3cc(-c4ccccc4)[nH]n3)no2)cc1`, in that order: 90.54%, 71.66%, 68.81%, 72.72% and 3.2 µM.
Consider `O=C(Nc1ccc(Cl)c(F)c1)c1cc(-c2ccccc2)[nH]n1`, for which the “inhibition (INH)” value in the assay with Rattus norvegicus [1] was determined as 90.54%; with Rattus norvegicus [2], 64.22%; with Rattus norvegicus [3] it was 68.81%; in the assay on Rattus norvegicus [5], 72.7%. The IC50 in assay [4] amounted to 3.1 µM.
In the case of `COc1ccc(CNC(=O)c2cc(-c3ccccc3)[nH]n2)cc1OC`, the “inhibition (INH)” value with Rattus norvegicus [1] is reported as 43.24%; with Rattus norvegicus [2] it was 24.8%; in the assay with Rattus norvegicus [3], 54.83%; in the assay on Rattus norvegicus [5], 46.59%. Moreover, in assay [4], the IC50 was 5.8 µM.
As for `CC(NC(=O)c1cc(-c2ccccc2)[nH]n1)c1cccc2ccccc12` (configuration not stated), the “inhibition (INH)” value in the assay with Rattus norvegicus [7] is recorded as 61.29%; in the assay on Rattus norvegicus [8] it was 50.64%; in the assay with Rattus norvegicus [9], 73.86%; with Rattus norvegicus [10], 74.32%.
Consider `O=C(NCc1ccc(Cl)c(Cl)c1)c1cc(-c2ccccc2)[nH]n1`, for which the “inhibition (INH)” value in the assay with Rattus norvegicus [1] is recorded as 27.02%; with Rattus norvegicus [2] it was 10.11%; in the assay on Rattus norvegicus [3], 45.16%; in the assay on Rattus norvegicus [5], 44.31%. The IC50 in assay [4] was 5.8 µM.
For `O=C(Nc1ccc2[nH]c(S)nc2c1)c1cc(-c2ccccc2)[nH]n1`, in that order: 91.62%, 74.15%, 94.62%, 95.45% and 2.9 µM.
For `O=C(Nc1ccc(O)cc1)c1cc(-c2ccccc2)[nH]n1`, the “inhibition (INH)” value in the assay with Rattus norvegicus [1] was 23.28%; in the assay with Rattus norvegicus [2] it was 16.64%; in the assay on Rattus norvegicus [3] it was 22.11%; with Rattus norvegicus [5] it was 43.24%.
The corresponding values for `CC(C)(C)c1cc(NC(=O)c2cc(-c3ccccc3)[nH]n2)no1` are 52.8%, 41.7%, 68.6% and 70.6%.
Regarding `O=C(Nc1cc(Cl)ccc1Cl)c1cc(-c2ccccc2)[nH]n1`, the “inhibition (INH)” value in the assay on Rattus norvegicus [1] is on record as 45.47%; in the assay on Rattus norvegicus [2], 18.9%; with Rattus norvegicus [3] it was 31.02%; with Rattus norvegicus [5], 40.16%. Moreover, it took 6.2 µM to reach half-maximal inhibition in assay [4] (IC50).
For `O=C(NC1CC1)c1cc(-c2ccccc2)[nH]n1`, in that order: 88.13%, 55.87%, 69.89%, 85.22% and 6.2 µM.
The corresponding values for `CC(=O)c1cccc(NC(=O)c2cc(-c3ccccc3)[nH]n2)c1` are 74.32%, 56.8%, 41.3%, 56.7% and 6.9 µM.
The corresponding values for `O=C(Nc1ccc([N+](=O)[O-])cc1)c1cc(-c2ccccc2)[nH]n1` are 92.56%, 68.7%, 89.24%, 94.31% and 9.8 µM.
As for `O=C(NCc1ccccc1)c1cc(-c2ccccc2)[nH]n1`, the “inhibition (INH)” value turned out to be 48.64% in the assay with Rattus norvegicus [1], 25.66% with Rattus norvegicus [2], 35.48% with Rattus norvegicus [3] and 53.4% in the assay on Rattus norvegicus [5]. Besides, 9.1 µM corresponded to half-maximal inhibition in [4] (IC50).
The corresponding values for `Cc1cc(C)c(NC(=O)c2cc(-c3ccccc3)[nH]n2)c(C)c1` are 44.24%, 26.8%, 53.65%, 45.6% and 11.9 µM.
In the case of `O=C(Nc1ccccc1)c1cc(-c2ccccc2)[nH]n1`, the “inhibition (INH)” value in the assay with Rattus norvegicus [1] is given as 45.64%; in the assay on Rattus norvegicus [2], 30.58%; in the assay with Rattus norvegicus [3], 32.48%; in the assay with Rattus norvegicus [5], 35.02%. Also, half-maximal inhibition in assay [4] (IC50) was put at 9.6 µM.
Regarding `O=C(Nc1ccccn1)c1cc(-c2ccccc2)[nH]n1`, the “inhibition (INH)” value in the assay on Rattus norvegicus [1] is reported as 81.08%; with Rattus norvegicus [2], 64.26%; with Rattus norvegicus [3], 33.3%; with Rattus norvegicus [5], 79.54%. The same molecule returned an IC50 in assay [4] of 8.9 µM.
For `COc1ccc(NC(=O)c2cc(-c3ccccc3)[nH]n2)cc1`, the “inhibition (INH)” value in the assay with Rattus norvegicus [1] was found to be 81.08%; in the assay with Rattus norvegicus [2] it was 66.44%; in the assay on Rattus norvegicus [3], 33.3%; in the assay on Rattus norvegicus [5], 79.54%. In [4], this molecule registered an IC50 of 8.1 µM.
The corresponding values for `O=C(Nc1ccc(Br)cc1)c1cc(-c2ccccc2)[nH]n1` are 51.4%, 38.22%, 42.16%, 46.31% and 5.9 µM.
In general, inhibition in vivo refers to the change of the read-out against control, counted positive when it falls. Turning to `O=C(O)Cc1ccccc1Nc1c(Cl)cccc1Cl` [DICLOFENAC SODIUM], the inhibition in vivo at 50 mg/kg with Rattus norvegicus [11] stood at 51%; with Rattus norvegicus [12], 36%; in the assay on Rattus norvegicus [13] it was 23%; in the assay on Rattus norvegicus [14], 47%.
